In ChEMBL document CHEMBL4828720, “Macrocyclic Immunoproteasome Inhibitors as a Potential Therapy for Alzheimer's Disease” (J Med Chem, 2021):
Activity calls are given as the source filed them. No cut-off for these calls is given here.

Experiments:
[1] = Metabolic stability in ICR mouse whole blood at 1 uM measured upto 30 mins by LC-MS/MS analysis; type: ADME, tissue-based; conditions: 0.5 h
How it was run: (§1)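 Tissues from male ICR mice, 7 weeks old. Heparinized (25 IU/mL) whole blood, or liver homogenized in ice-cold PBS, prewarmed to 37 °C and spiked to a final 1 μM. Samples taken at 0, 10 and 30 min (blood) or 0, 10 and 20 min (liver). […] Remaining drug quantified by C18 LC-MS/MS.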

[2] = Metabolic stability in ICR mouse liver homogenate at 1 uM measured upto 20 mins by LC-MS/MS analysis; type: ADME, tissue-based; conditions: tissue homogenate; how it was run: as §1
Mus musculus [3] = assay: Cognitive enhancing effect in Tg2576 mouse assessed as reduction in escape latency at 10 mg/kg, iv administered twice weekly and measured after 5 days by Morris water maze test; type: functional, organism-based; conditions: time 5.0 day
How it was run: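 Tg2576 mice, 9 months old, given 10 mg/kg twice weekly for 3 weeks. Morris water maze in 25 ± 1 °C water, platform hidden 1-1.5 cm below surface. Three 60-s trials a day from randomized start points for 5 days. Swim paths tracked from an overhead camera. Single probe trial on day 6 scored as time in target quadrant. n=5 treated, n=12 control on days 4-5; Student's t-test.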

Mus musculus [4] = assay: Cognitive enhancing effect in Tg2576 mouse assessed as latency to enter dark compartment at 10 mg/kg, iv administered twice weekly and measured on 7 and 8 days by step-through passive avoidance test; type: functional, organism-based; conditions: time 7-8 day
How it was run: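 Tg2576 mice (9-month-old), 10 mg/kg twice weekly for 3 weeks. Step-through passive avoidance run 48 h after the probe test. Learning trial: 0.45 mA, 3 s shock on entering the dark room. Testing trial 24 h later (day 8) without shock, timed as latency to re-enter the dark chamber from the lighted compartment. n=5; Student's t-test.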

Mus musculus [5] = assay: In vivo inhibition of immunoproteasome in Tg2576 mouse assessed as reduction in serum IL-1alpha level at 10 mg/kg, iv administered twice weekly for 3 weeks by ELISA; type: functional, organism-based
How it was run: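 Serum from Tg2576 mice dosed at 10 mg/kg twice weekly for 3 weeks, diluted 1:5. IL-1α sandwich ELISA: samples and standards 2 h at room temperature, detection antibody 1 h, avidin-HRP 30 min. Stopped with 2N H2SO4 and read at 450 nm against a standard curve of seven twofold dilutions. n=3.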

Mus musculus [6] = species: Mus musculus; assay: Protection against inflammation-triggered RPE degeneration in Tg2576 mouse by immunostaining based confocal microscopic analysis; type: functional, organism-based
How it was run: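 RPE collected after behavioral testing from treated Tg2576 mice and from age-matched non-transgenic ICR mice. Eyecups dissected in ice-cold PBS and retina removed. Tissue permeabilized with 0.2% Triton X-100 for 15 min, blocked with 3% BSA, then anti-β-catenin (1:100) overnight at 4 °C. Alexa 555 secondary 2 h, imaged by confocal microscopy.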

[7] = Toxicity in Tg2576 mouse; conditions: in vivo
[8] = tested on: Proteasome subunit beta type-9 (Canis lupus familiaris); assay: Inhibition of canine 20S proteasome LMP2 activity in MDCK-II cells overexpressing ABCG2 using Ac-PAL-AMC as fluorogenic substrate by fluorescence assay

C[C@]1(C(=O)[C@H](Cc2ccccc2)NC(=O)[C@@H]2Cc3ccc(cc3)OCCCCCCCC(=O)N3CCC[C@H]3C(=O)N2)CO1
Stability [1]: Stable
Stability [2]: Stable
Activity (Mus musculus [3]): Active
Activity (Mus musculus [4]): Active
inhibition (Mus musculus [5]): Active
Activity (Mus musculus [6]): Active
Activity [7]: Non-Toxic
inhibition [8]: Active
